TNF death inh = blocks TNF-alpha induced death of Jurkat FADD-/- cells; 0.068% of 220,000 active; AID 463075; Jurkat FADD-/- TNF necroptosis rescue, ATP luminescence, 24 h; 0 = TNF only, 100 = no-TNF cells; activation (protection from cell death), % at 10 µM;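 active means activation, meaning protection from cell death, of at least 50% relative to plate controls; inactive means activation below 50%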;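 further: necroptosis triggered by 40 ng/mL TNF-alpha added together with compound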
zVAD death inh = blocks zVAD induced death of L929 cells. L929 zVAD necroptosis rescue, ATP luminescence, 24 h; with zVAD 60 µM. viability rescue, % at 10 µM. 0.38% of 220,000 active;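 active means activation, scaled between plate controls, above about 75%, limit read from the data; inactive means activation under that limit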;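 further: 0% = zVAD with DMSO and 100% = DMSO alone without zVAD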
MDM2 E3 inh = blocks human Mdm2 ubiquitin ligase activity. Q00987. cell-based MDM2 ubiquitination luciferase reporter, 2 h; 0 = plate control, 100 = twice control, blank-subtracted. signal enhancement, % at 5 µM. 0.11% of 210,000 active;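 active means signal enhancement of 30% or more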;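 further: luminescence tracks abundance of the self-degrading MDM2-luciferase fusion protein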
Target sequence (Q00987 whole entry, looked up, the tested form may be a part): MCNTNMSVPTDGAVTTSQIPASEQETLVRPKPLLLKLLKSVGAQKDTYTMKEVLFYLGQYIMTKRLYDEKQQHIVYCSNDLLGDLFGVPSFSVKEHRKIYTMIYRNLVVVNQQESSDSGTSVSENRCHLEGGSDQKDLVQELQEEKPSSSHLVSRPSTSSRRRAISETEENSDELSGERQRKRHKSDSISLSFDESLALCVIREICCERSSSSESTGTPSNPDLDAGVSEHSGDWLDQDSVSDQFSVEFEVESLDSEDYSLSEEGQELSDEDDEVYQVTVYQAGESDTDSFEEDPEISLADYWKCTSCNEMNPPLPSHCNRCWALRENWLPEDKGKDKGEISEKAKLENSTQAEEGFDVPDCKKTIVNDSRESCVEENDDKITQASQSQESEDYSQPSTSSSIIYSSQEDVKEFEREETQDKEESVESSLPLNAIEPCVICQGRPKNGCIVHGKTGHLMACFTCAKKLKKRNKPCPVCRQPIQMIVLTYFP
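Material: stable MDM2–luciferase fusion reporter cells / Quantity: 2000 cells/well / Dosing: single 5 µM compound dose, 0.2% final DMSO / Buffer or medium: DMEM / Schedule: 4 h cell settling then 2 h compound exposure, 37 °C / Detection: luminescence with SteadyLite reagent, 15 min at room temperature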
Dynein cargo inh = dynein cargo transport inhibition. 3617.4 mouse cells, GR-EGFP nuclear translocation imaging; test concentration mostly 20 µM; stimulated with dexamethasone, 1 µM; hits give low values. z-score, hits read low. AID 1381. 0.47% of 220,000 active;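 active means plate z-score of nuclear minus cytoplasmic receptor signal below a set negative limit, without overly bright fluorescence or cell loss, cut at about -3.5 in these data, passing the limit was not always enough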;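 further: z-score of nuclear minus cytoplasmic ring GR-EGFP intensity difference per well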
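Buffer or medium: tet-free, stripped-serum medium; Also added: dexamethasone, 1.0 µM final; Technique: high-content fluorescence imaging after fixation; Times: 48 h induction, 1 h compound, 30 min dex at 37 °C; Read-out: per-cell GR-EGFP intensity, nucleus versus surrounding cytoplasmic ring, well-averaged.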
Hck-Nef inh = inhibitors of human Hck kinase activated by Nef; P08631; Recombinant Hck-YEEI plus Nef, Z-Lyte FRET kinase assay; inhibition, % at 20 µM; 0.68% of 220,000 active; AID 463187;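 active means Hck-Nef kinase inhibition above about 50%, limit read from the data; inactive means inhibition below that limit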;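 further: 0% = DMSO with Hck plus Nef and 100% = Hck alone without Nef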
Autophagy HCS = modulators of autophagy. MEF GFP-LC3 puncta imaging; test concentration mostly 10 µM. calls only at 10 µM (by protocol). 0.98% of 190,000 active. AID 463193;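 active means percentage of spot-positive cells more than 3 SD above its plate mean, without a fluorescence outlier flag or 80% toxicity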;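 further: spot-positive cell cutoff set from DMSO-treated cells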
Hck Nef conf = confirmation of Hck-Nef kinase inhibitors | 28% of 1,300 active | shares compounds with Hck-Nef inh | calls only at 10 µM | Recombinant Hck-YEEI:Nef, Z-Lyte FRET kinase assay;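 active means average inhibition of at least 50%, with Z-scores no higher than 3 in both the phospho-tyrosine peptide and fluorescence counterscreens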
Active calls of the source: *; i = inactive; x = no result shown; + = active, no number. In the library only some 2.4% were active in any assay of this set; here they are far more common.

SMILES	TNF death inh	zVAD death inh	MDM2 E3 inh	Dynein cargo inh	Hck-Nef inh	Autophagy HCS	Hck Nef conf
CC1Cc2ccccc2N1C(=O)COc1ccc2c(c1)OCO2 (configuration not stated)	11	1	1	1.8	-33	i	x
N#CC1=C(N)N(c2ccc(Oc3ccccc3)cc2)C(=O)C1	-2	0	3	0.63	3	i	x
CS(=O)(=O)N1CCC(C(=O)Nc2cc(Cl)cc(Cl)c2)CC1	0	0	-14	-0.6	-2	i	x
O=C(O)c1cc(-c2ccc(/C=C3/SC(=S)N(Cc4ccccc4)C3=O)o2)ccc1Cl	-3	0	-1	1.2	141*	i	+
O=C(Cc1ccc(Cl)cc1)Nc1ccc(N2CCCC2)cc1	1	0	-10	-0.59	0	i	x
CCN(C(=O)c1nn(-c2ccc(OC)cc2)c(=O)c2c1c1ccccc1n2C)c1ccc(OC)cc1	-1	2	-2	-0.59	23	i	x
O=C1c2ccccc2-c2ccc(C(=O)N3CCCCC3)cc21	-1	1	-5	-0.63	17	i	x
CCC(=O)Oc1ccc2oc(=O)cc(C)c2c1	3	1	8	-0.42	3	i	x
O=C1c2cccc3cc([N+](=O)[O-])cc(c23)C(=O)N1/N=C/c1ccc(O)cc1O	-4	2	-14	1.8	55*	x	+
O=C(Nc1ccc(Cl)cc1)N1CCN(c2ccccc2)CC1	1	0	4	0.35	5	i	x
O=C(CSc1nc(-c2ccc(F)cc2)nc2c1Cc1ccccc1O2)Nc1cccc(C(=O)O)c1	-1	5	-7	1.1	153*	i	+
CC(C)c1ccccc1OCCNC(=S)NC(=O)c1cccnc1	-2	3	-24	-1.1	5	i	x
COc1cc(-c2nc(-c3ccc(NC(=O)c4ccc5c(c4)OCO5)cc3)no2)cc(OC)c1OC	-3	0	3	-0.1	84*	+	+
CCOc1ccc(N2CC(O)=C(c3nc4ccccc4c(=O)[nH]3)C2=N)cc1	0	2	-2	-0.2	55*	i	i
O=c1[nH]c(CSc2ncnc3sc(-c4ccccc4)cc23)nc2ccccc12	1	2	-10	-0.11	54*	x	i
COc1ccc(C2CC(=O)C3=C(C2)Nc2ccccc2N(C(=O)CCC(=O)O)C3c2ccc(F)cc2)cc1 (configuration not stated)	4	0	-8	0.16	12	x	x
CNC(=S)Nc1cccc(C(C)=O)c1	0	3	-7	0.21	73*	i	x
CCOc1cc(/C=N\Nc2nc(-c3ccc(C)cc3)c(NC(C)=O)s2)ccc1O	-1	2	-15	-0.061	97*	x	+
Cc1ccc2cc(S(=O)(=O)NCCC(=O)O)ccc2c1	2	0	-4	-0.59	1	i	x
CCOC(=O)C(NCCOC)(NC(C)=O)C(F)(F)F (configuration not stated)	0	0	-19	0.18	16	x	x
O=C(Nc1ccncc1)Nc1ccncc1	1	2	41*	0.79	26	i	x
CCCC(=O)Nc1ccc(Cl)c(NC(=O)c2cccc(OC)c2)c1	2	5	1	-0.54	60*	i	i
C/C(=C\C(=O)c1ccccc1)Nc1ccc(N2CCOCC2)cc1	2	-1	x	-0.32	-21	i	x
CCc1cc(=O)oc2cc3occ(-c4ccc(OC)c(F)c4)c3cc12	-6	0	0	-0.69	58*	+	i
CCOC(=O)C1(Cc2ccccc2C(F)(F)F)CCN(Cc2ccon2)CC1	1	0	-9	-0.32	23	x	x
SMILES	TNF death inh	zVAD death inh	MDM2 E3 inh	Dynein cargo inh	Hck-Nef inh	Autophagy HCS	Hck Nef conf
Cc1c(Cc2ccccc2)c(NCCN(C)C)n2c(nc3ccccc32)c1C#N	1	-1	-16	-0.9	13	x	x
COC(=O)c1c(NC(=O)COC(=O)[C@@H](NS(=O)(=O)c2cccc(Cl)c2)C(C)C)sc2c1CCC2	3	0	-1	-0.9	-35	+	x
NC(=O)Cn1nnc(-c2ccc(NC(=O)c3ccc(F)cc3)cc2)n1	-1	3	-16	0.92	-26	i	x
Cc1noc(/C=C/c2ccco2)c1S(=O)(=O)N1CCC(C(=O)N2CCc3ccccc3C2)CC1	-4	1	0	-2.6	51*	i	i
Cc1ccc(S(=O)(=O)N(C)C)cc1NC(=S)NCc1ccco1	2	3	0	-1.2	113*	i	+
O=[N+]([O-])c1ccc(/C=N/n2cn[nH]c2=S)cc1	1	1	-8	0.088	105*	x	x
COc1cc(/C=C(/C#N)C(=O)Nc2ccccc2)ccc1OCc1ccc(C(=O)O)cc1	1	-1	-11	-0.97	138*	i	+
CC(/C=N/NC(=O)c1cc(-c2ccncc2)nc2ccccc12)=C\c1ccco1	-19	0	-3	-0.16	4	+	x
CC1=NN(c2ccc(C)cc2)C(=O)/C1=C\C=C\c1ccccc1	-7	1	52*	-1.7	3	i	x
COc1ccc(/C=N/NC(=O)CC(=O)NCc2cccnc2)c(OC)c1	1	0	-14	0.99	2	i	x
Cc1cc(=O)oc2cc(OC(=O)c3ccco3)ccc12	-1	-1	x	0.65	127*	i	i
O=C(CNCc1ccccn1)N1CCc2ccccc2C1	3	0	x	-0.48	21	x	x
O=C1C=C(c2ccccc2)C(=O)N1Nc1ccccc1	-11	0	3	-1.2	-2	i	x
Cc1cccn2c(=O)c3cc(C(=O)NCCCn4ccnc4)n(C)c3nc12	0	6	-15	0.61	19	i	x

Source: PubChem (several laboratories)
